Series [1] is described as follows: Metabolic stability in mouse liver microsome assessed as compound conversion at 15 uM after 30 mins. It is filed as ADME. To be noted: liver microsomes, read-out: Drug metabolism.
Series [2] can be described thus: Plasma concentration in mouse at 100 mg/kg, po after 4 hrs. It is filed as ADME, organism-based. Further details: dose 100 mg/kg, route oral. The essentials:
(§1)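 Female nude mice (n = 3) given 100 mpk orally. Plasma compound levels measured 1 and 4 h after dosing, reported as mean ± SD.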

Series [3] is described as follows: Plasma concentration in mouse at 100 mg/kg, po after 1 hr. It is filed as ADME, organism-based. Further details: dose 100 mg/kg, route oral. The essentials:
as §1

The nature of series [4]: Cmax in CD rat at 5 mg/kg. It is filed as ADME, organism-based. Further details: dose 5 mg/kg. To be noted: in vivo. The method, boiled down: (§2)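 Female CD rats, n = 3, given 5 mpk. The HCl salt in saline served as both the oral and the iv formulation. Values are mean ± SD.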
Series [5] in a line: Half life in CD rat at 5 mg/kg. Further details: dose 5 mg/kg. It is filed as ADME, organism-based. To be noted: in vivo. The essentials: as §2
Series [6] in a line: Oral bioavailability in CD rat at 5 mg/Kg. The class given is ADME, organism-based. To be noted: in vivo. The method, boiled down: as §2
A short description of series [7]: Drug uptake in C57BL6 mouse Fat at 10 mg/kg, po after 24 hrs. The class given is ADME, organism-based. Further details: dose 10 mg/kg, route oral. To be noted: fat (adipose tissue), read-out: Drug uptake. The method, boiled down:
(§3)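 Male C57BL6 mice, n = 3, given a single oral dose of 10 mpk. Compound levels in tissue or plasma were measured 24 h after the dose. Values are mean ± SD.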

Series [8] is described as follows: Drug uptake in C57BL6 mouse muscle at 10 mg/kg, po after 24 hrs. The settings on record: read-out: Drug uptake. It is filed as ADME, organism-based, Muscle tissue. Further details: dose 10 mg/kg, route oral. The method, boiled down:
as §3

A short description of series [9]: Tmax in CD rat at 5 mg/kg. It is filed as ADME, organism-based. Further details: dose 5 mg/kg. To be noted: in vivo. The essentials: as §2
Series [10] in a line: Clearance in CD rat at 5 mg/kg. It is filed as ADME, organism-based. Further details: dose 5 mg/kg. The settings on record: in vivo. The essentials: as §2
The nature of series [11]: AUC ( 0 to t) in CD rat at 5 mg/kg. More on the design: dose 5 mg/kg. To be noted: plasma. The class given is ADME, organism-based. The essentials:
as §2

Series [12] in a line: Drug uptake in C57BL6 mouse liver at 10 mg/kg, po after 24 hrs. It is filed as ADME, organism-based. More on the design: dose 10 mg/kg, route oral. The settings on record: read-out: Drug uptake. The essentials:
as §3

Series [13] in a line: Volume of distribution at steady state in CD rat at 5 mg/Kg. The class given is ADME, organism-based. The settings on record: in vivo, read-out: Vdss. The method, boiled down: as §2
Series [14] can be described thus: Plasma concentration in C57BL6 mouse at 10 mg/kg, po after 24 hrs. Further details: dose 10 mg/kg, route oral. It is filed as ADME, organism-based. The essentials: as §3

For `O=C([C@H](Cc1ccc(Cl)cc1Cl)NC(=O)C1(c2ccc(Cl)cc2Cl)CC1)N1CCNCC1`, in [1], the metabolised at 0.5 h, 15 µM was found to be 10%.
Regarding `CN1CCN(C(=O)[C@H](Cc2ccc(Cl)cc2)NC(=O)C2(c3ccc(Cl)cc3Cl)CC2)CC1`, the metabolised at 0.5 h, 15 µM in [1] amounted to 73%.
For `O=C([C@H](Cc1ccc(Br)cc1)NC(=O)C1(c2ccc(Cl)cc2Cl)CC1)N1CCC(O)CC1`, in series [1], the metabolised at 0.5 h, 15 µM came out at 30%.
Same read-out and setting: as for `NC1C[C@H]2CC[C@@H](C1)N2C(=O)[C@H](Cc1ccc(Cl)cc1Cl)NC(=O)C1(c2ccc(Cl)cc2Cl)CC1` (stereo partly drawn), the figure is 20%; as for `NC1C[C@H]2CC[C@@H](C1)N2C(=O)[C@H](Cc1ccc(Cl)cc1Cl)NC(=O)C1(c2ccc(OC(F)(F)F)cc2)CC1` (stereo partly drawn), 8%.
Still for that read-out and setting: as for `NC1C[C@H]2CC[C@@H](C1)N2C(=O)[C@H](Cc1ccc(Br)cc1)NC(=O)C1(c2ccc(Cl)cc2Cl)CC1` (stereo partly drawn), the figure is 20%.
Same read-out and setting: as for `CN1CCN(C(=O)[C@H](Cc2ccc(Br)cc2)NC(=O)C2(c3ccc(Cl)cc3Cl)CC2)CC1`, the figure is 90%; as for `NC1C[C@H]2CC[C@@H](C1)N2C(=O)[C@H](Cc1ccc(Br)cc1)NC(=O)C1(c2ccc(OC(F)(F)F)cc2)CC1` (stereo partly drawn), 7%.
Take `CN1CCN(C(=O)[C@H](Cc2ccc(Cl)cc2Cl)NC(=O)C2(c3ccc(Cl)cc3Cl)CC2)CC1`: the metabolised at 0.5 h, 15 µM in series [1] amounted to 80%. The same compound came in with a concentration at 4 h in [2] of 5800 nM. In addition, the concentration at 1 h in series [3] turned out to be 4200 nM.
`NC1CCN(C(=O)[C@H](Cc2ccc(Br)cc2)NC(=O)C2(c3ccc(Cl)cc3Cl)CC2)CC1`: the metabolised at 0.5 h, 15 µM in [1] was determined as 50%.
The same measure, in the same setting: as for `C[C@@H]1CN(C(=O)[C@H](Cc2ccc(Cl)cc2Cl)NC(=O)C2(c3ccc(Cl)cc3Cl)CC2)CCN1`, the figure is 30%; as for `CN(C)CCN(C)C(=O)[C@H](Cc1ccc(Cl)cc1Cl)NC(=O)C1(c2ccc(Cl)cc2Cl)CC1`, 70%.
For the compound `Cl.NC1C[C@H]2CC[C@@H](C1)N2C(=O)[C@H](Cc1ccc(Br)cc1)NC(=O)C1(c2ccc(OC(F)(F)F)cc2)CC1` (stereo partly drawn), in [4], the concentration peaked (Cmax) at 300 nM. The compound further had a half-life in series [5] of 25.3 h. This compound also had a bioavailability in series [6] of 88.1%. Also, the concentration at 24 h came out at 800 nM in [7], 1800 nM in series [8], 5900 nM in [12] and 500 nM in series [14]. Besides, the Tmax in [9] was 8 h. For the same compound, in series [10], the clearance is 9.58 mL/min/kg. Besides, in series [11], the AUC(0-t) worked out at 5.8 µM·h. Moreover, the Vd in [13] worked out at 19.3 L/kg.
With `NC1CCCC(NC(=O)[C@H](Cc2ccc(Cl)cc2Cl)NC(=O)C2(c3ccc(Cl)cc3Cl)CC2)C1` (stereo partly drawn), the metabolised at 0.5 h, 15 µM in series [1] came to 10%.
Turning to `CN1CCN(C(=O)[C@H](Cc2c[nH]c3ccccc23)NC(=O)C2(c3ccc(Cl)cc3Cl)CC2)CC1`, the metabolised at 0.5 h, 15 µM in series [1] is 90%. This compound also gave a concentration at 4 h in series [2] of 700 nM. The same compound returned a concentration at 1 h in series [3] of 900 nM.
Turning to `CN1CCN(C(=O)[C@H](COCc2ccccc2)NC(=O)C2(c3ccc(Cl)cc3Cl)CC2)CC1`, the metabolised at 0.5 h, 15 µM in series [1] was found to be 50%.
The same measure, in the same setting: as for `CN1CCN(C(=O)[C@H](Cc2ccccc2)NC(=O)C2(c3ccc(Cl)cc3Cl)CC2)CC1`, the figure is 80%; as for `C[C@H]1CN(C(=O)[C@H](Cc2ccc(Cl)cc2Cl)NC(=O)C2(c3ccc(Cl)cc3Cl)CC2)CCN1`, 40%; as for `CN(C)CCN(C)C(=O)[C@H](Cc1ccc(Br)cc1)NC(=O)C1(c2ccc(Cl)cc2Cl)CC1`, 90%.

For the origin of these results see ChEMBL document CHEMBL2163189, “Discovery and characterization of an inhibitor of glucosylceramide synthase” (J Med Chem, 2012).
